Laboratory results published in PMC7034990 (Science Advances, 2020).

What was measured:
[1] = test system: F508del/F508del cultured bronchial epithelia; assay: Apical fluid pH measurement on CF bronchial epithelia; type: cell-based, human; settings: 24 hours
Outline: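 CF bronchial epithelia at air-liquid interface were treated 24 h with correctors or DMSO vehicle. The apical side then received 75 μl low-buffer modified PBS (pH 7.35) containing 100 μM CPT-cAMP and 1 μM VX-770, for 3 h at 37°C, 5% CO2. The recovered fluid was mixed with SNARF-1 (final 0.1 mg/ml), excited at 544 nm, and the 590/640 nm emission ratio converted to pH by calibration curve.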

[2] = test system: Ca2+-activated Cl− secretion in bronchial epithelia; assay: Ca2+-activated Cl− secretion elicited by UTP; type: cell-based, human; settings: UTP 100 μM; ARN23765 10 nM, VX-809 1 μM, 24 hr
Outline: (§1)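 Primary bronchial epithelial cells came from lung-transplant bronchi and were differentiated on porous inserts, then kept 2–3 weeks under air-liquid culture. Correctors or DMSO were given in basolateral medium. Epithelia were mounted in a vertical diffusion chamber, bicarbonate saline (126 mM NaCl, 24 mM NaHCO3, 10 mM glucose) both sides, gassed 5% CO2:95% air, 37°C. Voltage was clamped and short-circuit current recorded. ENaC was blocked with amiloride (10 μM).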

[3] = test system: receptors, monoamine transporters, ABC proteins, and hERG channel; assay: Off-target panel; settings: 10 μM
[4] = molecular target: F508del-CFTR in CFBE41o− cells (Homo sapiens, UniProt P13569, DEL508-508); assay: Thermoaggregation assay of mutant CFTR in cell lysates; type: cell-based; settings: lysates heat-denatured at 28° to 70°C; ARN23765 1 nM, VX-809 1 μM
Outline: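 F508del-CFTR CFBE41o− cells were treated 24 h; wild-type CFTR CFBE41o− cells were run in parallel. Confluent cells received cycloheximide (150 μg/ml) for 2 h, were lysed in RIPA on ice and cleared at 15,000g, 10 min, 4°C. Lysate (50 μg) was heated 15 min at 28–70°C. Aggregates were removed at 15,000g, 15 min, 4°C; soluble CFTR was immunoblotted and normalised to HSP90AB1.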

[5] = molecular target: T1, ENaC (Homo sapiens, UniProt P37088+P51168+P51170); assay: ENaC function from the response to apical amiloride; type: cell-based; settings: amiloride 10 μM; correctors for 24 hr
T1 sequence (P37088 1-669): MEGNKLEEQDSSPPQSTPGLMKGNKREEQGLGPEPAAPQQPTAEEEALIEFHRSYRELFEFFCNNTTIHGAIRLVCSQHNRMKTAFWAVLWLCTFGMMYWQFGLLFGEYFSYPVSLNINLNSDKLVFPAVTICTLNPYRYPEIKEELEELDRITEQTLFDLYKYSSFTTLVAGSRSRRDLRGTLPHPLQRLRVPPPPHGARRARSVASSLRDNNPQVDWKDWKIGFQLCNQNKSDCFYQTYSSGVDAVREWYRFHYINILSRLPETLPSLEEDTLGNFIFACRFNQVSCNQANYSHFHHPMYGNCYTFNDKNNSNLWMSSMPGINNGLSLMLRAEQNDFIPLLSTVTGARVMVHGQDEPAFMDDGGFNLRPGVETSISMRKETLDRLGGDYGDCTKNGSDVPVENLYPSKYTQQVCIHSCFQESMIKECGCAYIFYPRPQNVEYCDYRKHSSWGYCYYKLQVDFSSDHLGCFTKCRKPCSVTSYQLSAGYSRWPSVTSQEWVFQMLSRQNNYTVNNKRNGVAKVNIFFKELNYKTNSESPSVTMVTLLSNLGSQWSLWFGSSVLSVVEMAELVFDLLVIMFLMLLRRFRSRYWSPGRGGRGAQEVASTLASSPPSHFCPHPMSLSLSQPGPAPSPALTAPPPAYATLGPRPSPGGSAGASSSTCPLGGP
T1 sequence (P51168 1-640): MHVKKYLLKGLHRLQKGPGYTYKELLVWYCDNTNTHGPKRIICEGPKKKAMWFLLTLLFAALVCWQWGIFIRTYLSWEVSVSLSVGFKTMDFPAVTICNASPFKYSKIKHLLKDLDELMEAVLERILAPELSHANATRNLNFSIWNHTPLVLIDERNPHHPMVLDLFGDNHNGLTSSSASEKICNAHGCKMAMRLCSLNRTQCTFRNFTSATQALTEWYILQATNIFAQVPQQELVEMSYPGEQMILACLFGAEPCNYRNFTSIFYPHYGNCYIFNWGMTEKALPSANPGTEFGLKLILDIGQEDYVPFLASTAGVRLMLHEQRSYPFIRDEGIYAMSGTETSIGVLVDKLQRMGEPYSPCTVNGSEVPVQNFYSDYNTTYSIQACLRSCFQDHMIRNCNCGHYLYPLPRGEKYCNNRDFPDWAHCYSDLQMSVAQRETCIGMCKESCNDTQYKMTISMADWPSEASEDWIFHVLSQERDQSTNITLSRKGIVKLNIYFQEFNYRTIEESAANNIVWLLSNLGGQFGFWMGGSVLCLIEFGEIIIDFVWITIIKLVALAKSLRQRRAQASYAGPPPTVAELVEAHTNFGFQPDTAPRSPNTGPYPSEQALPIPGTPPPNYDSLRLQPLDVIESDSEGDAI
T1 sequence (P51170 1-649): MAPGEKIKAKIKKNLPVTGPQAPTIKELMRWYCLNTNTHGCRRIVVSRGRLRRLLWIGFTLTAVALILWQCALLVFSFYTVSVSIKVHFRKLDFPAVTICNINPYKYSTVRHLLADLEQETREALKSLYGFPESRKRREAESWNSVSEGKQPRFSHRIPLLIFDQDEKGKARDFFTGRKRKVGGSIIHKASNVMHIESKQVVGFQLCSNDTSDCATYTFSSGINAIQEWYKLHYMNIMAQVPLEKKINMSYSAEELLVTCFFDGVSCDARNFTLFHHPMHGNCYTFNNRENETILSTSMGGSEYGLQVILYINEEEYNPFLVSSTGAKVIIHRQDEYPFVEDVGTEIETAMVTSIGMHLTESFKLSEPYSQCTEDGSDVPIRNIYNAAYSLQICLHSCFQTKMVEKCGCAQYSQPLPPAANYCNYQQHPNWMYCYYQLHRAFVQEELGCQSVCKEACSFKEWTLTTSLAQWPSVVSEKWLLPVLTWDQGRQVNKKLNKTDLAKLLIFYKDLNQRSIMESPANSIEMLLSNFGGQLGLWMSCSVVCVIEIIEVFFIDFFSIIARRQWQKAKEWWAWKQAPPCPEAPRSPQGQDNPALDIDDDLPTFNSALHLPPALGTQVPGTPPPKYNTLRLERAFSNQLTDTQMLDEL
Outline: as §1

## CN(C(=O)c1cccc(-n2nc(C(F)(F)F)c3c2[C@@H](Oc2ccc(C(=O)O)cc2)CCC3)c1)c1ccc2c(c1)OC(F)(F)O2 [ARN23765]
[1]; ARN23765 10 nM plus 4172 10 μM
  pH of the apical fluid, combination of ARN23765 and 4172: further increased pH to a level significantly higher than that measured with each corrector alone
[1]; ARN23765 10 nM, 4172 10 μM, versus control-treated cells
  pH of the apical fluid, single corrector: significant increase in pH
[2]
  Ca2+-activated Cl− secretion: unaffected
[3]
  effects on a panel of relevant biological targets: no alerting effects
[4]
  resistance to thermoaggregation of mature CFTR: significantly increased the resistance to thermoaggregation of mature CFTR
[5]
  amplitude of the response to apical amiloride, ENaC function: modestly reduced
